From article PMC6699892 (Inorganic chemistry, 2019)

Experiment: Lipophilicity, modified shake flask octanol-water partition
Assay type: physicochemical
Details: chloride salts, 50 µM, 1-octanol/water, room temperature
In short: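 1-Octanol and water were mutually pre-saturated by shaking for 24 h at room temperature. Test compound at 50 µM in water-saturated octanol was mixed with an equal volume of octanol-saturated water, hand-shaken 200 times and centrifuged (11,000 rpm, 2 min). Each layer was quantified by absorbance against standard curves.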

[Cl][Ru][Cl].c1ccc(-c2ccccn2)nc1.c1ccc(-c2ccccn2)nc1.c1ccc(-c2ccccn2)nc1 [[Ru(bpy)3]Cl2, reference compound]
Octanol-water partition coefficient (log Po/w): < −3
